Columns and labels:
L1210 [1] = test: Percentage of putrescine after 48 hr exposure to the compound (500(150)uM ) in L1210 cells; assay type: functional, Mus musculus
Method in brief: (§1)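 Log-phase L1210 cells were treated for 48 h with analogue at two concentrations. Cells were washed twice in cold RPMI-1640 and extracted with 0.6 N HClO4. Putrescine, spermidine and spermine were quantified by HPLC of dansyl derivatives and given as percent of untreated controls. Runs were in triplicate with untreated controls.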

[2] = Effect on ornithine decarboxylase (ODC) tested at 1 uM at 4 hour in L1210 cells; assay type: functional, Mus musculus
Method in brief: (§2)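 L1210 cells were exposed to 1 μM analogue, for 4 h (ODC) or 6 h (AdoMetDC). Activity was measured as 14CO2 released from [14C]carboxyl-labelled L-ornithine (ODC) or S-adenosyl-L-methionine (AdoMetDC) and given as percent of untreated control. Each run included DEHSPM-treated positive controls. Values are the mean of at least three experiments.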

[3] = biological target: T1, S-adenosylmethionine decarboxylase proenzyme 1 (Mus musculus) (UniProt P0DMN7); test: Effect on S-Adenosyl-methionine decarboxylase (AdoMetDC) tested at 1 uM at 6 hour in L1210 cells; assay type: functional, cell-based; method in brief: as §2
T1 sequence (whole entry): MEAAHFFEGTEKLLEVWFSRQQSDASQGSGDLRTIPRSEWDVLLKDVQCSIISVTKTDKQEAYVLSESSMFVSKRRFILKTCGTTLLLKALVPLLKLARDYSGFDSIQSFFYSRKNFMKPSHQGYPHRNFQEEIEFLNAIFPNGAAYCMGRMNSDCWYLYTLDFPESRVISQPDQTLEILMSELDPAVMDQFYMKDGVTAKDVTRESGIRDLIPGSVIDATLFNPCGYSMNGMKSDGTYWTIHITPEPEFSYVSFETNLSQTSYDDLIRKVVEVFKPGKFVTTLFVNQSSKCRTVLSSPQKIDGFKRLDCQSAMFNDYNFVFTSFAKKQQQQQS

L1210 [4] = test: Growth inhibitory activity against L1210 cells (96h); assay type: functional, cell-based; conditions: Mus musculus, L1210, 96 h
Method in brief: (§3)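 Murine L1210 leukemia cells were kept in log growth in RPMI-1640 with 10% fetal calf serum or NuSerum, HEPES-MOPS buffer and 1 mM aminoguanidine. IC50 is the concentration giving 50% of untreated control growth, as the mean of at least two experiments.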

L1210 [5] = test: Percentage of spermidine after 48 hr of exposure to the compound (100(30)uM ) in L1210 cells; assay type: functional, Mus musculus; method in brief: as §1
L1210 [6] = test: Percentage of spermine after 48 hr exposure to the compound (100(30)uM ) in L1210 cells; assay type: functional, Mus musculus; method in brief: as §1
[7] = biological target: Spermidine/spermine N(1)-acetyltransferase (SAT) (Mus musculus) (UniProt Q6P8J2+P48026); test: Effect on Spermidine/Spermine-Acetyltransferase (SSAT ) at 10 uM at 48 hour in L1210 cells; assay type: functional, cell-based
Chain of Spermidine/spermine N(1)-acetyltransferase (SAT) (Mus musculus) (P48026 whole entry, looked up): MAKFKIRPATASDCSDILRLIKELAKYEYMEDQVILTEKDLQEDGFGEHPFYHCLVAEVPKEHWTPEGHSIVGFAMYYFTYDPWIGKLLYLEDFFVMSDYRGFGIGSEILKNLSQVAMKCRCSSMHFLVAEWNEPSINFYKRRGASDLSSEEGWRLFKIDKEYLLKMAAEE
Chain of Spermidine/spermine N(1)-acetyltransferase (SAT) (Mus musculus) (Q6P8J2 whole entry, looked up): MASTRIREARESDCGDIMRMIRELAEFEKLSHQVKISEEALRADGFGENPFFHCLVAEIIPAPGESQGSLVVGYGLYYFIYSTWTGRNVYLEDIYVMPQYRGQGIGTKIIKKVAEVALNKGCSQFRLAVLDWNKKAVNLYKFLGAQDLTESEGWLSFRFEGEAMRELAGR
Method in brief: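 L1210 cells were exposed to 10 μM triamine for 48 h. SSAT activity was taken as [14C]N1-acetylspermidine formed from spermidine and [14C]acetyl-CoA, given as percent of untreated control. DENSPM-treated cells served as positive control. Values are the mean of at least three experiments.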

[8] = The chronic lethal dose administered as intraperitoneal injection; assay type: ADME; conditions: mouse, ip
Method in brief: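 Female CD-1 mice, 10–12 weeks old. Analogue given as hydrochloride salt by ip injection three times daily for 6 days (18 doses). Appetite, weight and appearance monitored daily, and lethality scored 10 days after the final dose.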

L1210 [9] = test: Percentage of spermine after 48 hr exposure to the compound (500(150)uM ) in L1210 cells; assay type: functional, Mus musculus
Method in brief: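 Log-phase murine L1210 leukemia cells (RPMI-1640, 10% fetal calf serum or NuSerum, HEPES-MOPS buffer, 1 mM aminoguanidine) exposed 48 h to analogue at two concentrations. Cells washed twice in cold RPMI-1640 and extracted with 0.6 N HClO4. Spermine in extracts quantified by HPLC of DANSYL derivatives and expressed as percent of untreated controls. Triplicate flasks per condition.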

L1210 [10] = test: Intracellular levels in L1210 cells following 500 uM exposure.; assay type: functional, Mus musculus
Method in brief: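 L1210 cells were grown 48 h in medium containing 500 μM analogue. Cellular contents were analysed by HPLC of dansyl derivatives and given as pmol/10^6 cells, as parent drug and metabolites with the % of total drug in the cell.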

L1210 [11] = test: Percentage of putrescine after 48 hr exposure to the compound (100(30)uM ) in L1210 cells; assay type: functional, Mus musculus; method in brief: as §1
L1210 [12] = test: Growth inhibitory activity against L1210 cells (48h); assay type: functional, cell-based; conditions: Mus musculus, L1210, 48 h; method in brief: as §3
[13] = Binding affinity values for polyamine transporter was determined
L1210 [14] = test: Percentage of spermidine after 48 hr of exposure to the compound (500(150)uM ) in L1210 cells; assay type: functional, Mus musculus; method in brief: as §1
L1210 [15] = test: Percentage of spermidine after 48 hr of exposure to the compound (4.5 uM ) in L1210 cells; assay type: functional, Mus musculus
Method in brief: (§4)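 Murine L1210 leukemia cells in log-phase growth (RPMI-1640, 10% fetal calf serum or NuSerum, HEPES-MOPS, 1 mM aminoguanidine) exposed to analogue for 48 h. Cells washed twice with cold RPMI-1640 and extracted with 0.6 N HClO4. PUT, SPD and SPM measured by HPLC of DANSYL derivatives and given as percent of untreated controls. Triplicate flasks per experiment.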

L1210 [16] = test: Percentage of putrescine after 48 hr exposure to the compound (4.5 uM ) in L1210 cells; assay type: functional, Mus musculus; method in brief: as §4
L1210 [17] = test: Percentage of spermidine after 48 hr of exposure to the compound (0.9 uM ) in L1210 cells; assay type: functional, Mus musculus; method in brief: as §4
L1210 [18] = test: Percentage of putrescine after 48 hr exposure to the compound (0.9 uM ) in L1210 cells; assay type: functional, Mus musculus; method in brief: as §4
L1210 [19] = test: Percentage of spermine after 48 hr exposure to the compound (4.5 uM ) in L1210 cells; assay type: functional, Mus musculus; method in brief: as §4
L1210 [20] = test: Percentage of putrescine after 48 hr exposure to the compound (125 uM ) in L1210 cells; assay type: functional, Mus musculus; method in brief: as §1
L1210 [21] = test: Percentage of spermidine after 48 hr of exposure to the compound (125 uM ) in L1210 cells; assay type: functional, Mus musculus; method in brief: as §1
L1210 [22] = test: Percentage of spermine after 48 hr exposure to the compound (125 uM ) in L1210 cells; assay type: functional, Mus musculus; method in brief: as §1
L1210 [23] = test: Percentage of putrescine after 48 hr exposure to the compound (25(10)uM ) in L1210 cells; assay type: functional, Mus musculus; method in brief: as §1
L1210 [24] = test: Percentage of spermidine after 48 hr of exposure to the compound (25(10)uM ) in L1210 cells; assay type: functional, Mus musculus; method in brief: as §1
L1210 [25] = test: Percentage of putrescine after 48 hr exposure to the compound (75 uM ) in L1210 cells; assay type: functional, Mus musculus; method in brief: as §1
L1210 [26] = test: Percentage of spermidine after 48 hr of exposure to the compound (15 uM ) in L1210 cells; assay type: functional, Mus musculus; method in brief: as §1
L1210 [27] = test: Percentage of putrescine after 48 hr exposure to the compound (15 uM )in L1210 cells; assay type: functional, Mus musculus; method in brief: as §1
L1210 [28] = test: Percentage of spermidine after 48 hr of exposure to the compound (75 uM ) in L1210 cells; assay type: functional, Mus musculus; method in brief: as §1

Structure (SMILES)	ODC [2]	AdoMetDC [3]	IC50 (L1210 [4])	SSAT [7]	Picoequivalents of amine/10e6 cells (L1210 [10])	IC50 (L1210 [12])	Ki [13]	further results
CCNCCCCNCCCNCC	30%	68%	0.7 µM	1380%	14050	100 µM	19 µM	Polyamine (L1210 [1]): 0%; Polyamine (L1210 [5]): 5%; Polyamine (L1210 [6]): 74%; LD50 [8]: 426 mg/kg/day; Polyamine (L1210 [9]): 55%; Polyamine (L1210 [11]): 0%; Polyamine (L1210 [14]): 0%
NCCCNCCCN [NORSPERMIDINE]	11%	62%	0.5 µM	150%		0.9 µM	7.2 µM	Polyamine (L1210 [15]): 12%; Polyamine (L1210 [16]): 0%; Polyamine (L1210 [17]): 44%; Polyamine (L1210 [18]): 38%; Polyamine (L1210 [19]): 83%
CCNCCCCNCCCCNCC	47%	90%	0.35 µM	640%	16920	22 µM	19 µM	Polyamine (L1210 [20]): 0%; Polyamine (L1210 [21]): 3%; Polyamine (L1210 [22]): 97%; Polyamine (L1210 [23]): 0%; Polyamine (L1210 [24]): 6%
CNCCCCCNCCCCCNC	105%	97%	0.4 µM	90%	15500	15 µM	130 µM	Polyamine (L1210 [25]): 0%; Polyamine (L1210 [26]): 33%; Polyamine (L1210 [27]): 0%; Polyamine (L1210 [28]): 20%

Source: ChEMBL document CHEMBL1130028, “A comparison of structure-activity relationships between spermidine and spermine analogue antineoplastics” (J Med Chem, 1997)
